Measured values as given in ChEMBL document CHEMBL1145155, “Synthesis and identification of [1,3,5]triazine-pyridine biheteroaryl as a novel series of potent cyclin-dependent kinase inhibitors” (J Med Chem, 2005).

Key:
[1] = Inhibitory concentration of compound against growth of MES SA/Dx 5 cells (high p glycoprotein); conditions: Homo sapiens, MES-SA/Dx5
[2] = target: Cyclin-dependent kinase 2/cyclin A (Homo sapiens, UniProt P24941); assay: Inhibitory concentration of compound against CDK2/cyclin A; assay type: protein-complex assay
[3] = target: Cyclin-dependent kinase 7/ cyclin H (Homo sapiens, UniProt P50613); assay: Inhibition of CDK7/cyclin H; assay type: protein-complex assay
Summary of the method: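 Run by Upstate Biotech as a contract panel: kinase phosphorylation of an appropriate peptide/protein substrate with 100 μM ATP, under conditions linear with time. IC50 is the average of two separate determinations.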

[4] = Inhibition of Protein kinase C gamma
[5] = target: T1, Cyclin-dependent kinase 1 (Homo sapiens, UniProt P06493); assay: Inhibition of cyclin dependent kinase CDK1
Summary of the method: (§1)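 Incubated 1 h at 30 °C on a streptavidin-coated plate, stopped by washing with PBS containing 100 mM EDTA, then scintillation counted. Conditions varied slightly by kinase. IC50 was derived by linear regression of % inhibition versus untreated controls.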

[6] = target: Cyclin-dependent kinase 4/cyclin D1 (Homo sapiens, UniProt P11802); assay: Inhibition of CDK4/cyclin D1; assay type: protein-complex assay; summary of the method: as §1
[7] = target: CDK6/cyclin D3 (Homo sapiens, UniProt Q00534); assay: Inhibition of CDK6/cyclin D3; assay type: protein-complex assay
Summary of the method: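 Run in an external kinase panel. Kinase phosphorylation of the appropriate peptide/protein substrate was measured with 100 μM ATP, under conditions linear with time. IC50 is the average of two separate determinations.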

[8] = target: Mitogen-activated protein kinase 1 (Homo sapiens, UniProt P28482); assay: Inhibition of ERK 2
[9] = target: RAC-beta serine/threonine-protein kinase (Homo sapiens, UniProt P31751); assay: Inhibition of PKB beta
[10] = Inhibition of Glycogen synthase kinase-3 beta
[11] = target: Cyclin-dependent kinase 1/cyclin B (Homo sapiens, UniProt P06493); assay: Inhibition of Cyclin-dependent kinase 1-cyclin B; assay type: protein-complex assay
[12] = target: Fibroblast growth factor receptor 2 (Homo sapiens, UniProt P21802); assay: Inhibition of Fibroblast growth factor receptor 2
[13] = Inhibition of [Ca(2+)]/Calmodulin dependent kinase
[14] = tested on: HeLa; assay: Inhibitory concentration of compound against growth of HeLa cells; conditions: Homo sapiens
[15] = tested on: A-375; assay: Inhibitory concentration of compound against growth of A-375 cells; conditions: Homo sapiens
[16] = tested on: U-937; assay: Inhibitory concentration of compound against growth of U-937 cells; conditions: Homo sapiens
[17] = tested on: HCT-116; assay: Inhibitory concentration of compound against growth of HCT116 cells; conditions: Homo sapiens
[18] = Inhibitory concentration of compound against growth of MES SA cells (low p glycoprotein); conditions: Homo sapiens
[19] = target: Casein kinase II (Homo sapiens, UniProt P19784+P67870+P68400); assay: Inhibition of Casein kinase II; assay type: protein-complex assay
[20] = target: Cyclin-dependent kinase 5/CDK5 activator 1 (Homo sapiens, UniProt Q00535)
[21] = target: Vascular endothelial growth factor receptor 2 (Homo sapiens, UniProt P35968); assay: Inhibition of vascular endothelial growth factor receptor 2
[22] = target: T1, Cyclin-dependent kinase 1; assay: Inhibition of cyclin dependent kinase (CDK1)
Summary of the method: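 Radiometric FlashPlate assay: biotinylated peptide substrate at 0.025 μM with 33P-γ-ATP plus 10 μM ATP in 50 mM Tris-HCl pH 8, 10 mM MgCl2, 0.1 mM Na3VO4, 1 mM DTT. Incubated 1 h at 30 °C, stopped by PBS/100 mM EDTA wash, then scintillation counted. Inhibition is relative to untreated controls; IC50 from linear regression of percent inhibition. Conditions varied slightly per kinase.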

For `OCCCNc1cc(-c2ncnc(Nc3cccc(Cl)c3)n2)ccn1`, the IC50 [1] was 235 nM, the IC50 [2] was 7 nM and the IC50 [3] was 126 nM. The IC50 [4] was > 10000 nM, the IC50 [5] was 21 nM and the IC50 [6] was 308 nM. For the same compound, the IC50 [7] was 356 nM, the IC50 [8] was > 10000 nM and the IC50 [9] was > 10000 nM. For the same compound, the IC50 [10] was 20 nM, the IC50 [11] was 21 nM and the IC50 [12] was > 10000 nM. For the same compound, the IC50 [13] was > 10000 nM, the IC50 [14] was 33 nM and the IC50 [15] was 28 nM. For the same compound, the IC50 [16] was 31 nM, the IC50 [17] was 23 nM and the IC50 [18] was 228 nM. For the same compound, the IC50 [19] was > 10000 nM and the IC50 [20] was 3 nM.

In the case of `OCCCNc1cncc(-c2ncnc(Nc3cccc(Cl)c3)n2)n1`, the IC50 [21] is reported as > 10000 nM.

For `OCCCNc1cncc(-c2ncnc(Nc3ccc4c(c3)OCCO4)n2)c1`, the IC50 [21] was 4140 nM and the IC50 [22] was 344 nM.

For `Nc1nc(Nc2cccc(Cl)c2)nc(-c2ccnc(NCCCO)c2)n1`, the IC50 [21] was 1070 nM and the IC50 [22] was 1110 nM.

For `OCCCNc1cncc(-c2ncnc(Nc3ccc(N4CCOCC4)cc3)n2)c1`, the IC50 [21] was 5030 nM.

`OCCCNc1cncc(-c2ncnc(Nc3cccc(Cl)c3)n2)c1` showed an IC50 [21] of 2010 nM and an IC50 [22] of 60 nM.
